Legend:
[1] = Cytotoxicity against rat C6 cells assessed as viable cells at 20 uM after 24 hrs by MTT assay; assay type: cell-based; settings: read-out: Activity
How it was run: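 C6 rat glioma cells exposed to test agent at 20 μM for 24 h; viability read by MTT and expressed as percentage of untreated control. Means ± SD of three independent experiments, each in triplicate; significance versus control by Student's t-test (p < 0.05).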

[2] = system: C6; test: Induction of NGF production in rat C6 cells at 20 uM after 24 hrs by ELISA relative to untreated control; assay type: functional
How it was run: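 C6 glioma cells treated at 20 μM for 24 h; NGF released into C6-conditioned medium quantified by ELISA, reported as percentage of untreated control. Means ± SD from three independent experiments run in triplicate; Student's t-test versus control, p < 0.05.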

Compound | viability at 24 h, 20 µM [1] | Activity [2]
COCC(=O)c1ccc(O)cc1 | 99.8% | 105.6%
CCCCO[C@]1(CO)O[C@H](CO)[C@@H](O)[C@@H]1O | 102% | 117.5%
COc1cc(O)cc(CCc2ccccc2O)c1 [BATATASIN IV] | 95% | 106.1%
CC(=O)CCc1ccc(O)cc1 [RASPBERRYKETONE] | 101% | 106.8%
CC[C@H](CC[C@@H](C)[C@H]1CC[C@H]2[C@@H]3CC=C4C[C@@H](O)CC[C@]4(C)[C@H]3CC[C@]12C)C(C)C [BETA-SITOSTEROL] | 104% | 106.1%
C[C@H](CC[C@@]1(O)O[C@H]2C[C@H]3[C@@H]4CC=C5C[C@@H](O[C@@H]6O[C@H](CO)[C@@H](O[C@@H]7OC[C@H](O)[C@H](O)[C@H]7O)[C@H](O)[C@H]6O[C@@H]6O[C@@H](C)[C@H](O)[C@@H](O)[C@H]6O)CC[C@]5(C)[C@H]4CC[C@]3(C)[C@H]2[C@@H]1C)CO[C@@H]1O[C@H](CO)[C@@H](O)[C@H](O)[C@H]1O [COREAJAPONINS A] | 106% | 107.2%
COc1cc(CC[C@@H](O)C[C@@H](O)CCc2ccc(O)c(OC)c2)ccc1O | 102% | 120.7%
CO[C@]1(CC[C@@H](C)CO[C@@H]2O[C@H](CO)[C@@H](O)[C@H](O)[C@H]2O)O[C@H]2C[C@H]3[C@@H]4CC=C5C[C@@H](O[C@@H]6O[C@H](CO)[C@@H](O[C@@H]7OC[C@H](O)[C@H](O)[C@H]7O)[C@H](O)[C@H]6O[C@@H]6O[C@@H](C)[C@H](O)[C@@H](O)[C@H]6O)CC[C@]5(C)[C@H]4CC[C@]3(C)[C@H]2[C@@H]1C [COREAJAPONINS B] | 98% | 132.9%
NC(=O)NC1NC(=O)NC1=O (centres undefined) [ALLANTOIN] | 100% | 102.4%
CC1=CC(=O)CC(C)(C)[C@@]1(O)/C=C/[C@@H](C)O [BLUMENOL A] | 101% | 122.2%
COc1cc(O)cc(CCc2ccccc2OC)c1 [STILBOSTEMINN] | 104% | 104.6%
Oc1cc(O)cc(CCc2ccccc2)c1 [DIHYDROPINOSYLVIN] | 105% | 117%

— ChEMBL document CHEMBL1759951, “Furostanol saponins from the rhizomes of Dioscorea japonica and their effects on NGF induction” (Bioorg Med Chem Lett, 2011)
